In brackets after ≈: the same amount, converted by molar mass. Activity calls are given as the source filed them. The calls are words filed in the database; no cut-off is given here.
Columns and labels:
[1] = test system: Mycobacterium tuberculosis; test: Antimycobacterial activity against multidrug-resistant Mycobacterium tuberculosis 08-0785 harboring gyrA Ala90Val mutant gene by resazurin microtiter assay; format: functional
In short: (§1)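 MIC was read by resazurin microtiter assay against ofloxacin, moxifloxacin and gatifloxacin. Isolates were used as fresh Löwenstein-Jensen subcultures kept at 37°C for no longer than 4 weeks.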

[2] = test system: Mycobacterium tuberculosis; test: Antimycobacterial activity against multidrug-resistant Mycobacterium tuberculosis 08-0797 harboring gyrA Ala90Val mutant gene by resazurin microtiter assay; format: functional; in short: as §1
[3] = test system: Mycobacterium tuberculosis; test: Antimycobacterial activity against multidrug-resistant Mycobacterium tuberculosis 01-2614 harboring gyrA Asp94Gly mutant gene by resazurin microtiter assay; format: functional
In short: (§2)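 Isolates taken from fresh Löwenstein-Jensen subcultures grown at 37°C for at most 4 weeks. Drug stocks 1 mg/ml in 0.1 N NaOH, filter sterilized, stored at −20°C less than 2 months. MIC read by resazurin microtiter assay following a previously described protocol.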

[4] = test system: Mycobacterium tuberculosis; test: Antimycobacterial activity against multidrug-resistant Mycobacterium tuberculosis 08-0821 harboring gyrA Asp94Tyr mutant gene by resazurin microtiter assay; format: functional; in short: as §1
[5] = test system: Mycobacterium tuberculosis; test: Antimycobacterial activity against multidrug-resistant Mycobacterium tuberculosis 02-2399 harboring gyrA Asp94Tyr mutant gene by resazurin microtiter assay; format: functional; in short: as §2
[6] = test system: Mycobacterium tuberculosis; test: Antimycobacterial activity against multidrug-resistant Mycobacterium tuberculosis 02-0319 harboring gyrA Asp94Ala mutant gene by resazurin microtiter assay; format: functional; in short: as §2
[7] = test system: Mycobacterium tuberculosis; test: Antimycobacterial activity against multidrug-resistant Mycobacterium tuberculosis 01-0172 harboring gyrA Asp94Ala mutant gene by resazurin microtiter assay; format: functional; in short: as §2
[8] = test system: Mycobacterium tuberculosis; test: Antimycobacterial activity against multidrug-resistant Mycobacterium tuberculosis 04-0519 harboring gyrA Ala90Val and Asp94Asn mutant gene by resazurin microtiter assay; format: functional; in short: as §1
[9] = test system: Mycobacterium tuberculosis; test: Antimycobacterial activity against Mycobacterium tuberculosis 08-0745 harboring gyrA Asp89Asn mutant gene by resazurin microtiter assay; format: functional; in short: as §2
[10] = test system: Mycobacterium tuberculosis; test: Antimycobacterial activity against multidrug-resistant Mycobacterium tuberculosis 02-1234 harboring gyrA Asn533Thr gyrB mutant gene by resazurin microtiter assay; format: functional; in short: as §2
[11] = test system: Mycobacterium tuberculosis; test: Antimycobacterial activity against multidrug-resistant Mycobacterium tuberculosis 08-0794 harboring gyrA Thr80Ala mutant gene by resazurin microtiter assay; format: functional; in short: as §1
[12] = test system: Mycobacterium tuberculosis; test: Antimycobacterial activity against Mycobacterium tuberculosis 08-0815 harboring gyrA Thr80Ala and Ala90Gly mutant gene by resazurin microtiter assay; format: functional; in short: as §2
[13] = test system: Mycobacterium tuberculosis; test: Antimycobacterial activity against Mycobacterium tuberculosis 08-0769 harboring gyrA putative promoter mutant gene by resazurin microtiter assay; format: functional; in short: as §2
[14] = test system: Mycobacterium tuberculosis; test: Antimycobacterial activity against Mycobacterium tuberculosis 08-0771 harboring gyrA putative promoter mutant gene by resazurin microtiter assay; format: functional; in short: as §2
[15] = test system: Mycobacterium tuberculosis; test: Antimycobacterial activity against multidrug-resistant Mycobacterium tuberculosis 08-0777 by resazurin microtiter assay; format: functional; in short: as §1
[16] = test system: Mycobacterium tuberculosis; test: Antimycobacterial activity against multidrug-resistant Mycobacterium tuberculosis 08-0779 by resazurin microtiter assay; format: functional; in short: as §1
[17] = test system: Mycobacterium tuberculosis; test: Antimycobacterial activity against multidrug-resistant Mycobacterium tuberculosis 03-0738 harboring gyrA Ala90Val mutant gene assessed as microbial susceptibility by agar proportion method; format: functional, organism-based
In short: (§3)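 Clinical isolates freshly subcultured on Löwenstein-Jensen medium at 37°C for no more than 4 weeks. Susceptibility by standard proportion method on 7H11 agar at breakpoints of 2 mg/liter ofloxacin and 0.5 mg/liter moxifloxacin and gatifloxacin. Drug stocks 1 mg/ml in 0.1 N NaOH, filter sterilized, held at −20°C under 2 months. Isolates scored susceptible or resistant.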

[18] = test system: Mycobacterium tuberculosis; test: Antimycobacterial activity against multidrug-resistant Mycobacterium tuberculosis 02-2934 harboring gyrA Ala90Val mutant gene assessed as microbial susceptibility by agar proportion method; format: functional, organism-based
In short: (§4)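 Clinical isolates freshly subcultured on Löwenstein-Jensen medium, held at 37°C no longer than 4 weeks. Fluoroquinolone stocks 1 mg/ml in 0.1 N NaOH, filter sterilized, kept at −20°C under 2 months. Standard proportion method on 7H11 agar; breakpoints 2 mg/liter ofloxacin, 0.5 mg/liter moxifloxacin and gatifloxacin; scored susceptible or resistant.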

[19] = test system: Mycobacterium tuberculosis; test: Antimycobacterial activity against multidrug-resistant Mycobacterium tuberculosis 01-1647 harboring gyrA Ala90Val mutant gene assessed as microbial susceptibility by agar proportion method; format: functional, organism-based; in short: as §4
[20] = test system: Mycobacterium tuberculosis; test: Antimycobacterial activity against multidrug-resistant Mycobacterium tuberculosis 01-0930 harboring gyrA Ala90Val mutant gene assessed as microbial susceptibility by agar proportion method; format: functional, organism-based; in short: as §4
[21] = test system: Mycobacterium tuberculosis; test: Antimycobacterial activity against multidrug-resistant Mycobacterium tuberculosis 08-0757 harboring gyrA Ala90Val mutant gene assessed as microbial susceptibility by agar proportion method; format: functional, organism-based; in short: as §3
[22] = test system: Mycobacterium tuberculosis; test: Antimycobacterial activity against multidrug-resistant Mycobacterium tuberculosis 08-0785 harboring gyrA Ala90Val mutant gene assessed as microbial susceptibility by agar proportion method; format: functional, organism-based; in short: as §3
[23] = test system: Mycobacterium tuberculosis; test: Antimycobacterial activity against multidrug-resistant Mycobacterium tuberculosis 08-0790 harboring gyrA Ala90Val mutant gene assessed as microbial susceptibility by agar proportion method; format: functional, organism-based; in short: as §3
[24] = test system: Mycobacterium tuberculosis; test: Antimycobacterial activity against multidrug-resistant Mycobacterium tuberculosis 08-0797 harboring gyrA Ala90Val mutant gene assessed as microbial susceptibility by agar proportion method; format: functional, organism-based; in short: as §3
[25] = test system: Mycobacterium tuberculosis; test: Antimycobacterial activity against multidrug-resistant Mycobacterium tuberculosis 99-1914 harboring gyrA Asp94Gly mutant gene assessed as microbial susceptibility by agar proportion method; format: functional, organism-based; in short: as §3
[26] = test system: Mycobacterium tuberculosis; test: Antimycobacterial activity against multidrug-resistant Mycobacterium tuberculosis 01-2230 harboring gyrA Asp94Gly mutant gene assessed as microbial susceptibility by agar proportion method; format: functional, organism-based; in short: as §4
[27] = test system: Mycobacterium tuberculosis; test: Antimycobacterial activity against multidrug-resistant Mycobacterium tuberculosis 08-0810 harboring gyrA Asp94Tyr mutant gene assessed as microbial susceptibility by agar proportion method; format: functional, organism-based; in short: as §3
[28] = test system: Mycobacterium tuberculosis; test: Antimycobacterial activity against multidrug-resistant Mycobacterium tuberculosis 08-0821 harboring gyrA Asp94Tyr mutant gene assessed as microbial susceptibility by agar proportion method; format: functional, organism-based; in short: as §3
[29] = test system: Mycobacterium tuberculosis; test: Antimycobacterial activity against Mycobacterium tuberculosis 04-0649 harboring gyrA Asp94Asn mutant gene assessed as microbial susceptibility by agar proportion method; format: functional, organism-based; in short: as §4
[30] = test system: Mycobacterium tuberculosis; test: Antimycobacterial activity against multidrug-resistant Mycobacterium tuberculosis 02-2399 harboring gyrA Asp94Tyr mutant gene assessed as microbial susceptibility by agar proportion method; format: functional, organism-based; in short: as §4
[31] = test system: Mycobacterium tuberculosis; test: Antimycobacterial activity against multidrug-resistant Mycobacterium tuberculosis 04-0519 harboring gyrA Ala90Val and Asp94Asn mutant gene assessed as microbial susceptibility by agar proportion method; format: functional, organism-based; in short: as §3
[32] = test system: Mycobacterium tuberculosis; test: Antimycobacterial activity against multidrug-resistant Mycobacterium tuberculosis 02-1234 harboring gyrA Asn533Thr gyrB mutant gene assessed as microbial susceptibility by agar proportion method; format: functional, organism-based; in short: as §4
[33] = test system: Mycobacterium tuberculosis; test: Antimycobacterial activity against multidrug-resistant Mycobacterium tuberculosis 08-0794 harboring gyrA Thr80Ala mutant gene assessed as microbial susceptibility by agar proportion method; format: functional, organism-based; in short: as §3
[34] = test system: Mycobacterium tuberculosis; test: Antimycobacterial activity against Mycobacterium tuberculosis 08-0815 harboring gyrA Thr80Ala and Ala90Gly mutant gene assessed as microbial susceptibility by agar proportion method; format: functional, organism-based; in short: as §4
[35] = test system: Mycobacterium tuberculosis; test: Antimycobacterial activity against Mycobacterium tuberculosis 08-0769 harboring gyrA putative promoter mutant gene assessed as microbial susceptibility by agar proportion method; format: functional, organism-based; in short: as §4
[36] = test system: Mycobacterium tuberculosis; test: Antimycobacterial activity against Mycobacterium tuberculosis 00-0715 harboring gyrA Ala90Val mutant gene by resazurin microtiter assay; format: functional; in short: as §2
[37] = test system: Mycobacterium tuberculosis; test: Antimycobacterial activity against multidrug-resistant Mycobacterium tuberculosis 01-1647 harboring gyrA Ala90Val mutant gene by resazurin microtiter assay; format: functional; in short: as §2

Structure (SMILES)	MIC [1]	MIC [2]	MIC [3]	MIC [4]	MIC [5]	MIC [6]	MIC [7]	MIC [8]	MIC [9]	MIC [10]	MIC [11]	MIC [12]	MIC [13]	MIC [14]	MIC [15]	MIC [16]	Activity [17]	Activity [18]	Activity [19]	Activity [20]	also measured
CC1COc2c(N3CCN(C)CC3)c(F)cc3c(=O)c(C(=O)O)cn1c23 (centres undefined) [OFLOXACIN]	8 µg/mL (≈ 22.1 µM)	4 µg/mL (≈ 11.1 µM)	16 µg/mL (≈ 44.3 µM)	8 µg/mL (≈ 22.1 µM)	4 µg/mL (≈ 11.1 µM)	4 µg/mL (≈ 11.1 µM)	4 µg/mL (≈ 11.1 µM)	>32 µg/mL	4 µg/mL (≈ 11.1 µM)	1 µg/mL (≈ 2.77 µM)	0.5 µg/mL (≈ 1.38 µM)	<=0.25 mg/L	1 µg/mL (≈ 2.77 µM)	1 µg/mL (≈ 2.77 µM)	0.5 µg/mL (≈ 1.38 µM)	0.5 µg/mL (≈ 1.38 µM)	inactive	inactive	inactive	inactive	Activity [21]: inactive; Activity [22]: inactive; Activity [23]: inactive; Activity [24]: inactive; Activity [25]: inactive; Activity [26]: inactive; Activity [27]: inactive; Activity [28]: inactive; Activity [29]: inactive; Activity [30]: inactive; Activity [31]: inactive; Activity [32]: Active; Activity [33]: Active; Activity [34]: Active; Activity [35]: Active; MIC [36]: 4 µg/mL (≈ 11.1 µM); MIC [37]: 4 µg/mL (≈ 11.1 µM)
COc1c(N2C[C@@H]3CCCN[C@@H]3C2)c(F)cc2c(=O)c(C(=O)O)cn(C3CC3)c12 [MOXIFLOXACIN]	2 µg/mL (≈ 4.98 µM)	1 µg/mL (≈ 2.49 µM)	2 µg/mL (≈ 4.98 µM)	4 µg/mL (≈ 9.96 µM)	0.5 µg/mL (≈ 1.25 µM)	0.5 µg/mL (≈ 1.25 µM)	0.5 µg/mL (≈ 1.25 µM)	>8 µg/mL	2 µg/mL (≈ 4.98 µM)	0.5 µg/mL (≈ 1.25 µM)	<=0.125 mg/L	<=0.125 mg/L	<=0.125 mg/L	<=0.125 mg/L	≤ 0.125 µg/mL	≤ 0.125 µg/mL	inactive	inactive	inactive	inactive	Activity [21]: inactive; Activity [22]: inactive; Activity [23]: inactive; Activity [24]: inactive; Activity [25]: inactive; Activity [26]: inactive; Activity [27]: inactive; Activity [28]: inactive; Activity [29]: inactive; Activity [30]: inactive; Activity [31]: inactive; Activity [32]: inactive; Activity [33]: Active; Activity [34]: Active; Activity [35]: Active; MIC [36]: 0.5 µg/mL (≈ 1.25 µM); MIC [37]: 0.5 µg/mL (≈ 1.25 µM)

From ChEMBL document CHEMBL1649247, “Fluoroquinolone resistance in Mycobacterium tuberculosis and mutations in gyrA and gyrB” (2009)
